ChEMBL document CHEMBL1275263, “Synthesis and evaluation of stilbene derivatives as a potential imaging agent of amyloid plaques” (Bioorg Med Chem, 2010)
pKd: −log10 of the molar value.

Tests used:
[1] = Binding affinity to amyloid beta (1 to 40)
Outline: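 Aβ40 peptide in PBS (pH 7.4), brought to 200 final and shaken gently at 37 °C for 48 h to form fibrils, which were confirmed by ThT assay. Dye fluorescence was measured with the fibrils in PBS, with excitation and emission maxima determined by spectral scans. KD came from nonlinear regression fitting a one-site binding model, from 5 replicate experiments (N = 5).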

[2] = Binding to amyloid beta (1 to 40) fibrils assessed as fold increase in compound fluorescence at 30 uM by fluorescence assay relative to control

| pKd [1] | Ratio [2] | SMILES |
| --- | --- | --- |
| 5.74 | 15.7 | CN(CCO)c1ccc(/C=C/c2ccc(Br)cc2)cc1 |
| 5.54 | 8.91 | CN(CCO)c1ccc(/C=C/c2cccc(Br)c2)cc1 |
| 5.64 | – | Cc1ccc2c(c1)sc(-c1ccc(N(C)C)cc1)[n+]2C [THIOFLAVIN T] |
| 6.52 | – | CNc1ccc(-c2nc3ccccc3s2)cc1 |
| 5.95 | 25.8 | CNc1ccc(/C=C/c2ccc(Br)cc2)cc1 |
| 4.75 | 9.3 | CNc1ccc(/C=C/c2cccc(OC)c2)cc1 |
